pIC50: −log10 of the molar value.
Columns and labels:
[1] = Terminal half life in CD1 mouse plasma at 750 umol/kg, ip; format: ADME, organism-based
Procedure, shortened: (§1)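 Single i.p. dose to homozygous nude CD-1 Foxn1nu mice, at 75 or 100% of MTD (MTD set by 1.33-fold dose steps; highest dose without death, >15% weight loss or severe morbidity in any of six mice). Total drug measured in plasma by HPLC. AUC, Cmax and terminal t½ derived noncompartmentally. Measured levels taken as free drug.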

HT-29 [2] = experiment: Ratio of IC50 for HT29 cells in aerobic condition to IC50 for HT29 cells in hypoxic condition after 4 hrs; format: functional, Homo sapiens
Procedure, shortened: (§2)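 Aerobic and anoxic (H2/Pd chamber) IC50s measured in the same experiment after 4 h exposure, HT29 or SiHa cells. Ratio computed as aerobic IC50/anoxic IC50.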

HT-29 [3] = experiment: Cell viability in anoxic HT29 cells assessed as drug level providing 10% surviving fraction by clonogenic assay; format: cell-based; conditions: human
HT-29 [4] = experiment: Drug penetration in anoxic HT29 cells assessed as penetration half distance; format: ADME, cell-based; conditions: human
HT-29 [5] = experiment: Antitumor activity against HT29 tumor inoculated in CD1 nude mouse at 1000 umol/kg, ip relative to control
HT-29 [6] = experiment: Cytotoxicity against HT29 cells under hypoxic condition after 4 hrs; format: functional, cell-based; conditions: Homo sapiens, HT-29, 4 h
Procedure, shortened: (§3)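 HT29 or SiHa cells exposed to drug for 4 h in 96-well plates under anoxia (H2/Pd anaerobic chamber). IC50 determined.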

SiHa [7] = experiment: Cytotoxicity against SiHa cells under hypoxic condition after 4 hrs; format: functional, cell-based; conditions: Homo sapiens; procedure, shortened: as §3
SiHa [8] = experiment: Ratio of IC50 for SiHa cells in aerobic condition to IC50 for SiHa cells in hypoxic condition after 4 hrs; format: functional, Homo sapiens; procedure, shortened: as §2
[9] = AUC (0 to infinity) in CD1 mouse plasma at 750 umol/kg, ip; format: ADME, organism-based; set-up: dose 750 umol/kg, time infinity, route intraperitoneal; procedure, shortened: as §1
[10] = Toxicity in ip dosed CD1 mouse; format: organism-based; conditions: in vivo
Procedure, shortened: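 Single i.p. doses given to homozygous nude CD-1 Foxn1nu mice, with the vehicle formulated per compound. Doses escalated in 1.33-fold increments. MTD was defined as the highest dose causing no mortality, no body weight loss >15% and no other severe morbidity in any of six mice.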

HT-29 [11] = experiment: Diffusion coefficient, D in aerobic HT29 multicellular layers; format: ADME, cell-based; conditions: human
Procedure, shortened: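 Drug flux measured through HT29 multicellular layers on Teflon support membranes under 95% O2 at 37 °C, 50 µM initial donor concentration. Donor and receiver levels fitted with a diffusion model. Layer thickness estimated from flux of internal standard urea.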

HT-29 [12] = experiment: Antitumor activity against HT29 tumor inoculated in CD1 nude mouse at 750 umol/kg, ip administered 5 mins after gamma irradiation by excision assay relative to radiation alone; format: functional, Homo sapiens
Procedure, shortened: (§4)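 HT29 xenografts in nude CD-1 mice received 20 Gy γ radiation, then a single i.p. drug dose 5 min later, at 100% or 75% of MTD. Tumors excised 18 h afterwards, dissociated to single cells and plated for clonogens/g tumor. Hypoxic cell kill = log(clonogens/g, radiation only) − log(clonogens/g, radiation + drug).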

[13] = Cmax in CD1 mouse plasma at 750 umol/kg, ip; format: ADME, organism-based; set-up: dose 750 umol/kg, route intraperitoneal; procedure, shortened: as §1
[14] = Terminal half life in CD1 mouse plasma at 133 umol/kg, ip; format: ADME, organism-based; procedure, shortened: as §1
[15] = AUC (0 to infinity) in CD1 mouse plasma at 133 umol/kg, ip; format: ADME, organism-based; set-up: dose 133 umol/kg, route intraperitoneal, time infinity; procedure, shortened: as §1
[16] = Cmax in CD1 mouse plasma at 133 umol/kg, ip; format: ADME, organism-based; set-up: dose 133 umol/kg, route intraperitoneal; procedure, shortened: as §1
HT-29 [17] = experiment: Antitumor activity against HT29 tumor inoculated in CD1 nude mouse at 316 umol/kg, ip administered 5 mins after gamma irradiation by excision assay relative to radiation alone; format: functional, Homo sapiens; procedure, shortened: as §4
[18] = Terminal half life in CD1 mouse plasma at 316 umol/kg, ip; format: ADME, organism-based; procedure, shortened: as §1
[19] = Cmax in CD1 mouse plasma at 316 umol/kg, ip; format: ADME, organism-based; set-up: dose 316 umol/kg, route intraperitoneal; procedure, shortened: as §1
[20] = AUC (0 to infinity) in CD1 mouse plasma at 316 umol/kg, ip; format: ADME, organism-based; set-up: dose 316 umol/kg, time infinity, route intraperitoneal; procedure, shortened: as §1
HT-29 [21] = experiment: Antitumor activity against HT29 tumor inoculated in CD1 nude mouse at 562 umol/kg, ip relative to control; format: functional, Homo sapiens
HT-29 [22] = experiment: Antitumor activity against HT29 tumor inoculated in CD1 nude mouse at 562 umol/kg, ip administered 5 mins after gamma irradiation by excision assay relative to radiation alone; format: functional, Homo sapiens; procedure, shortened: as §4
[23] = AUC (0 to infinity) in CD1 mouse plasma at 562 umol/kg, ip; format: ADME, organism-based; set-up: dose 562 umol/kg, time infinity, route intraperitoneal; procedure, shortened: as §1
[24] = Cmax in CD1 mouse plasma at 562 umol/kg, ip; format: ADME, organism-based; set-up: dose 562 umol/kg, route intraperitoneal; procedure, shortened: as §1
[25] = Terminal half life in CD1 mouse plasma at 562 umol/kg, ip; format: ADME, organism-based; procedure, shortened: as §1

Structure (SMILES)	Ratio IC50 (HT-29 [2])	Activity (HT-29 [3]) [µM·h]	pIC50 (HT-29 [6])	pIC50 (SiHa [7])	Ratio IC50 (SiHa [8])	MTD [10] [µmol/kg]	D (HT-29 [11])	Penetration half distance (HT-29 [4]) [µm]	also measured
CCc1n[n+]([O-])c2ccc(OCCCN3CCOCC3)cc2[n+]1[O-]	153	38.6	5.17	5.37	217	1000	7.48 10^-7cm2/sec	–	half-life [1]: 34.8 min; Activity (HT-29 [4]): 64 µM; Activity (HT-29 [5]): 0.14%; AUC(0-inf) [9]: 162 µM·h; Activity (HT-29 [12]): 1.66%; Cmax [13]: 150 µM
CCc1n[n+]([O-])c2ccc(OCCN3CCCCC3)cc2[n+]1[O-]	254	6.8	5.82	6.00	302	178	–	34	half-life [14]: 25 min; AUC(0-inf) [15]: 7.75 µM·h; Cmax [16]: 9.8 µM
CCc1n[n+]([O-])c2cc(OCCCN3CCOCC3)ccc2[n+]1[O-]	147	7.1	5.52	5.89	181	421	–	34	Activity (HT-29 [17]): 0.98%; half-life [18]: 36 min; Cmax [19]: 30.1 µM; AUC(0-inf) [20]: 33 µM·h
CCc1n[n+]([O-])c2ccccc2[n+]1[O-]	54	19.7	5.17	5.23	84	562	26.12 10^-7cm2/sec	63	Activity (HT-29 [21]): 0.11%; Activity (HT-29 [22]): 0.89%; AUC(0-inf) [23]: 146 µM·h; Cmax [24]: 271 µM; half-life [25]: 11.2 min
